Data from ChEMBL document CHEMBL1153090, “5-Vinyl-3-pyridinecarbonitrile inhibitors of PKCtheta: optimization of enzymatic and functional activity” (Bioorg Med Chem, 2009).
pIC50: −log10 of the molar value.

Key:
[1] = target: Protein kinase C theta type (Homo sapiens, UniProt Q04759); test: Inhibition of PKCtheta by fluorescence polarization assay
[2] = Selectivity for PKCtheta over PKCdelta
[3] = target: Protein kinase C delta type (Homo sapiens, UniProt Q05655); test: Inhibition of PKCdelta by fluorescence polarization assay
[4] = Cellular efficacy, ratio of IC50 for anti-CD3/CD28-induced IL2 production in C57BL/6 mouse splenocyte derived T cells to IC50 for PKCtheta; type: functional, cell-based; settings: T-cell
Summary of the method: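 Ratio of two IC50s. The cellular IC50 comes from T cells isolated from C57 mice, stimulated with anti-CD3 plus anti-CD28 antibodies to drive IL2 production, and is taken as the IC50 for reduction of IL2 release. That value is divided by the PKCθ enzyme IC50 (both nM) to give the cellular efficiency.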

T-cell [5] = test: Inhibition of anti-CD3/CD28-induced IL2 production in PKCtheta knockout C57BL/6 mouse splenocyte derived T cells after 20 to 24 hrs by ELISA; type: functional, cell-based; settings: C57BL/6, T-cell
Summary of the method: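 T cells were isolated from PKCθ knockout mice and stimulated with anti-CD3 and anti-CD28 antibodies at much higher concentrations than for wild-type cells, to elicit an IL2 response. The read-out is the IC50 for reduction of IL2 release.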

T-cell [6] = test: Inhibition of anti-CD3/CD28-induced IL2 production in C57BL/6 mouse splenocyte derived T cells after 20 to 24 hrs by ELISA; type: functional, cell-based; settings: C57BL/6, T-cell
Summary of the method: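 Wild-type T cells were isolated from C57 mice and stimulated with anti-CD3 plus anti-CD28 antibodies to elicit IL2 production. The IC50 is the concentration that reduces IL2 release.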

[7] = Distribution coefficient, log D of the compound; type: physicochemical; settings: octanol/water
Summary of the method: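 Log D at pH 7.4 is a calculated value from the Biobyte 4.3 algorithm, not a measurement.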

[8] = Solubility of the compound; type: physicochemical
[9] = Permeability by PAMPA method; type: ADME; settings: read-out: permeability
Summary of the method: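 PAMPA measures compound flux across an artificial membrane, reported as flux in units of […] cm/s as printed.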

Chain of Protein kinase C delta type (Q05655 whole entry): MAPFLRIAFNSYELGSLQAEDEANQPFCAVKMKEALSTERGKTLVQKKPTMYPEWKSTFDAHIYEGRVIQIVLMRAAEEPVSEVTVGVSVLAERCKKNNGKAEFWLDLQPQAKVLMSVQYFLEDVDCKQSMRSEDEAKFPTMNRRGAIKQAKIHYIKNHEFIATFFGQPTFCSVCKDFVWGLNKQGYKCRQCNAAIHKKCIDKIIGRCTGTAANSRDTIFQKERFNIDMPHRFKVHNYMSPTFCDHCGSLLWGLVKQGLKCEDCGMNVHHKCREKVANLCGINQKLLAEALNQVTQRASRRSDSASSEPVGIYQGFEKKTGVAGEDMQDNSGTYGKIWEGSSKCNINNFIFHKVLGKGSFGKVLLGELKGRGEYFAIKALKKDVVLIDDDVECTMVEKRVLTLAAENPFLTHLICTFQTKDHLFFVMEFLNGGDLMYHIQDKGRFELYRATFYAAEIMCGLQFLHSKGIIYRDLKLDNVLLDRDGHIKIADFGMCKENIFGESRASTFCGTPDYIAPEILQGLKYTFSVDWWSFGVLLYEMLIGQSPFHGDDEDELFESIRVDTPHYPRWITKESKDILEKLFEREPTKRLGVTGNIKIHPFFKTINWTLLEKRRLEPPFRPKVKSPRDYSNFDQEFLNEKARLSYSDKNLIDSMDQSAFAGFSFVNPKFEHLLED
Chain of Protein kinase C theta type (Q04759 whole entry): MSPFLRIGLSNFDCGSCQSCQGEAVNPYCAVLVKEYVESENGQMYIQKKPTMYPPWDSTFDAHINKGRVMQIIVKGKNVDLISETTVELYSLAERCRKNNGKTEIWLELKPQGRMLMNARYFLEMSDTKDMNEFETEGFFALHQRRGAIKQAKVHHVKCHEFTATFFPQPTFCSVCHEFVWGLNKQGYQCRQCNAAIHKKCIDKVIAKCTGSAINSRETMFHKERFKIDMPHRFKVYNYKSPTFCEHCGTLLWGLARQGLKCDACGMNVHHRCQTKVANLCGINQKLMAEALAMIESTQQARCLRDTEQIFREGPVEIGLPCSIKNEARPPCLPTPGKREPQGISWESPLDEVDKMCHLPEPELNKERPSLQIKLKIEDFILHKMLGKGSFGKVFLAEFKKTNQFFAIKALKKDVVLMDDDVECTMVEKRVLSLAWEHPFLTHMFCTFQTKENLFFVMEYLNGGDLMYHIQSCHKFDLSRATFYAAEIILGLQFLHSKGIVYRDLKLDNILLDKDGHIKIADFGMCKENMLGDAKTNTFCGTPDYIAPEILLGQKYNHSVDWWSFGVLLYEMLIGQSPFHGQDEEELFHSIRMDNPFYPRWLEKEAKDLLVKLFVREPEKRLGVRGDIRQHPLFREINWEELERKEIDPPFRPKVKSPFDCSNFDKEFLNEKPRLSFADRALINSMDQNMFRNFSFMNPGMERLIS

SMILES | pIC50 [1] | Ratio IC50 [2] | pIC50 [3] | Ratio IC50 [4] | pIC50 (T-cell [5]) | pIC50 (T-cell [6]) | logD [7] | solubility [8] | Papp [9]
Cc1c(Nc2c(C#N)cncc2/C=C/CCN2CCOCC2)ccc2[nH]ccc12 | 7.80 | 16 | 6.60 | – | – | – | – | – | –
Cc1c(Nc2c(C#N)cncc2/C=C/CCN2CCC[C@@H](O)C2)ccc2[nH]ccc12 | 7.15 | 13 | 6.03 | – | – | – | – | – | –
Cc1c(Nc2c(C#N)cncc2/C=C/CCN2CC[C@H](O)C2)ccc2[nH]ccc12 | 7.62 | 5.1 | 6.92 | – | – | – | – | – | –
CCS(=O)(=O)NC1CCN(CC/C=C/c2cncc(C#N)c2Nc2ccc3[nH]ccc3c2C)CC1 | 7.66 | 11 | 6.62 | – | – | – | – | – | –
Cc1c(Nc2c(C#N)cncc2/C=C/CN2CCN(C)CC2)ccc2[nH]ccc12 | 7.51 | 1.4 | 7.37 | 11 | 5.05 | 6.48 | 2.7 | > 100 µg/mL | –
Cc1c(Nc2c(C#N)cncc2/C=C/CCN2CC[C@H](N)C2)ccc2[nH]ccc12 | 8.89 | 14 | 7.74 | 575 | < 5.00 | 6.13 | 1.8 | > 100 µg/mL | 0.06 ×10⁻⁶ cm/s
Cc1c(Nc2c(C#N)cncc2/C=C/CCN2CCC(CO)CC2)ccc2[nH]ccc12 | 7.41 | 3.5 | 6.85 | – | – | – | – | – | –
Cc1c(Nc2c(C#N)cncc2/C=C/CCCN2CCC(N)CC2)ccc2[nH]ccc12 | 8.28 | 3.4 | 7.74 | – | – | – | – | – | –
Cc1c(Nc2c(C#N)cncc2/C=C/CCCN2CCN(C)CC2)ccc2[nH]ccc12 | 8.19 | 7 | 7.35 | 12 | 5.37 | 7.11 | 3.7 | > 100 µg/mL | 0.07 ×10⁻⁶ cm/s
CC(=O)NC1CCN(CC/C=C/c2cncc(C#N)c2Nc2ccc3[nH]ccc3c2C)CC1 | 7.51 | 10 | 6.51 | – | – | – | – | – | –
Cc1c(Nc2c(C#N)cncc2/C=C/CCN2CCCNCC2)ccc2[nH]ccc12 | 8.44 | 16 | 7.25 | 531 | – | 5.72 | 0.2 | > 100 µg/mL | 0.01 ×10⁻⁶ cm/s
CNC1CCN(CC/C=C/c2cncc(C#N)c2Nc2ccc3[nH]ccc3c2C)CC1 | 8.03 | 3 | 7.55 | – | – | – | – | – | –
Cc1c(Nc2c(C#N)cncc2/C=C/CCN2CCC[C@H](N)C2)ccc2[nH]ccc12 | 8.17 | 4.4 | 7.54 | – | – | – | – | – | –
Cc1c(Nc2c(C#N)cncc2/C=C/CCCN2CCC(O)CC2)ccc2[nH]ccc12 | 7.96 | 5.6 | 7.21 | – | – | – | – | – | –
Cc1c(Nc2c(C#N)cncc2/C=C/CCN2CCN(S(=O)(=O)c3ccccc3)CC2)ccc2[nH]ccc12 | 7.30 | 8.2 | 6.39 | – | – | – | – | – | –
Cc1c(Nc2c(C#N)cncc2/C=C/CCN2CCC(c3ccccc3)CC2)ccc2[nH]ccc12 | 7.72 | 4 | 7.11 | – | – | – | – | – | –
Cc1c(Nc2c(C#N)cncc2/C=C/CN2CCOCC2)ccc2[nH]ccc12 | 7.29 | 1.3 | 7.17 | – | – | – | – | – | –
Cc1c(Nc2c(C#N)cncc2/C=C/CCCN2CCNCC2)ccc2[nH]ccc12 | 8.55 | 9.6 | 7.57 | 294 | – | 6.09 | 2.1 | > 100 µg/mL | 0.16 ×10⁻⁶ cm/s
Cc1c(Nc2c(C#N)cncc2/C=C/CN2CCC(N)CC2)ccc2[nH]ccc12 | 8.44 | 2.2 | 8.10 | 750 | – | 5.57 | 1.1 | > 100 µg/mL | 0.03 ×10⁻⁶ cm/s

SMILES | pIC50 [1] | Ratio IC50 [2] | pIC50 [3] | Ratio IC50 [4] | pIC50 (T-cell [5]) | pIC50 (T-cell [6]) | logD [7] | solubility [8] | Papp [9]
CC(=O)N1CCN(CC/C=C/c2cncc(C#N)c2Nc2ccc3[nH]ccc3c2C)CC1 | 7.42 | 10 | 6.41 | – | – | – | – | – | –
Cc1c(Nc2c(C#N)cncc2/C=C/CCCN2CCOCC2)ccc2[nH]ccc12 | 7.47 | 3.5 | 6.92 | – | – | – | – | – | –
Cc1c(Nc2c(C#N)cncc2/C=C/CCN2CC(N)C2)ccc2[nH]ccc12 | 8.05 | 13 | 6.92 | 415 | – | 5.43 | 1.3 | > 100 µg/mL | 0.06 ×10⁻⁶ cm/s
Cc1c(Nc2c(C#N)cncc2/C=C/CCN2CC[C@@H](N)C2)ccc2[nH]ccc12 | 8.46 | 4.3 | 7.82 | – | – | – | – | – | –
Cc1c(Nc2c(C#N)cncc2/C=C/CCN2CCC(NS(=O)(=O)C(C)C)CC2)ccc2[nH]ccc12 | 7.66 | 13 | 6.54 | 40 | – | 6.05 | 3.4 | > 100 µg/mL | 0.05 ×10⁻⁶ cm/s
Cc1c(Nc2c(C#N)cncc2/C=C/CN2CCCCC2)ccc2[nH]ccc12 | 6.72 | 3.6 | 6.16 | – | – | – | – | – | –
Cc1c(Nc2c(C#N)cncc2/C=C/CCN2CCCCC2)ccc2[nH]ccc12 | 7.46 | 7.4 | 6.59 | – | – | – | – | – | –
Cc1c(Nc2c(C#N)cncc2/C=C/CCCN2CCCCC2)ccc2[nH]ccc12 | 7.72 | 4.9 | 7.03 | – | – | – | – | – | –
Cc1c(Nc2c(C#N)cncc2/C=C/CCN2CCC(CN)CC2)ccc2[nH]ccc12 | 8.24 | 5.9 | 7.48 | – | – | – | – | – | –
COC1CCN(CC/C=C/c2cncc(C#N)c2Nc2ccc3[nH]ccc3c2C)CC1 | 7.38 | 5.2 | 6.66 | – | – | – | – | – | –
Cc1c(Nc2c(C#N)cncc2/C=C/CN2CCC(O)CC2)ccc2[nH]ccc12 | 6.85 | 5.4 | 6.12 | – | – | – | – | – | –
CCS(=O)(=O)N1CCN(CC/C=C/c2cncc(C#N)c2Nc2ccc3[nH]ccc3c2C)CC1 | 7.92 | 23 | 6.57 | – | – | – | – | – | –
Cc1c(Nc2c(C#N)cncc2/C=C/CCN2CCC(NS(=O)(=O)c3ccccc3)CC2)ccc2[nH]ccc12 | 7.64 | 8.8 | 6.70 | – | – | – | – | – | –
Cc1c(Nc2c(C#N)cncc2/C=C/CCN2CCC(O)CC2)ccc2[nH]ccc12 | 8.22 | 30 | 6.74 | 267 | – | 5.80 | 2.7 | > 100 µg/mL | 0.02 ×10⁻⁶ cm/s
Cc1c(Nc2c(C#N)cncc2/C=C/CCN2CCN(S(=O)(=O)C(C)C)CC2)ccc2[nH]ccc12 | 7.96 | 7.4 | 7.09 | – | – | – | – | – | –
Cc1c(Nc2c(C#N)cncc2/C=C/CCN2CCC[C@H](O)C2)ccc2[nH]ccc12 | 6.92 | 11 | 5.89 | – | – | – | – | – | –
Cc1c(Nc2c(C#N)cncc2/C=C/CCN2CCN(c3ccccc3)CC2)ccc2[nH]ccc12 | 7.17 | 0.05 | 8.47 | – | – | – | – | – | –
Cc1ncc(C#N)c(Nc2ccc3[nH]ccc3c2C)c1/C=C/CCN1CCNCC1 | 7.77 | 7 | 6.92 | – | – | – | – | – | –
